According to ChEMBL document CHEMBL1156665, “Potent inhibition of human phosphodiesterase-5 by icariin derivatives” (J Nat Prod, 2008):
Calls of active or inactive are those of the source. The rule behind the calls is not given here.

How the values were obtained:
[1] = target: T1, cGMP-specific 3',5'-cyclic phosphodiesterase (Homo sapiens, UniProt O76074); assay: Inhibition of human recombinant PDE5A1 expressed in COS7 cells; assay type: cell-based, COS-7
[2] = target: T2, Cone cGMP-specific 3',5'-cyclic phosphodiesterase subunit alpha' (Homo sapiens, UniProt P51160); assay: Inhibition of human PDE6C
T2 sequence (P51160 whole entry): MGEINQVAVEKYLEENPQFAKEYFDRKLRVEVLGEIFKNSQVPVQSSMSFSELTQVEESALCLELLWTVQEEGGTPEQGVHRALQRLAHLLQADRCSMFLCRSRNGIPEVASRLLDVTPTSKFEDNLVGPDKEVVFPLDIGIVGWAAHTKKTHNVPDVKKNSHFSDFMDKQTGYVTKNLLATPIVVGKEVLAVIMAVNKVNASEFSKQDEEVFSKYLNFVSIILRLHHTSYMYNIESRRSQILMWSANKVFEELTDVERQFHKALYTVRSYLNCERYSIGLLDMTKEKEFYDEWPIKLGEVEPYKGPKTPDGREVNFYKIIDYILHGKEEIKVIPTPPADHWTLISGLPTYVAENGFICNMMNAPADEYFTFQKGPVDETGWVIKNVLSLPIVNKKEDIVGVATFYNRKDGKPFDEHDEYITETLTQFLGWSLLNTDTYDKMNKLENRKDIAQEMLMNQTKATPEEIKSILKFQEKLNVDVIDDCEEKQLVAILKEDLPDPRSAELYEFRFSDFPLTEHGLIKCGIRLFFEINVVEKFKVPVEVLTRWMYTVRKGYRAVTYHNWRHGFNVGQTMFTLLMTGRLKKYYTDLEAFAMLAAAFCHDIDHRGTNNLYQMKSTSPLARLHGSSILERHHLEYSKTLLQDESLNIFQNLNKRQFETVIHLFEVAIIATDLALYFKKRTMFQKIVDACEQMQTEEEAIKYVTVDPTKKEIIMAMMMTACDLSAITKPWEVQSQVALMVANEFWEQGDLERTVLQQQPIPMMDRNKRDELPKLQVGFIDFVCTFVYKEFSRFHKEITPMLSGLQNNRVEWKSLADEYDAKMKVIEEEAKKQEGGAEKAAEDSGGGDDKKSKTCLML

[3] = target: T2, Cone cGMP-specific 3',5'-cyclic phosphodiesterase subunit alpha'; assay: Inhibition of human PDE6C at 10 uM; settings: in the assay text read “at 10-fold PDE5A1 IC50” for “at 10 uM”
Method in brief: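 Human PDE6C run under the same conditions as the PDE5A1 assay (Kincaid–Manganiello method, modified), at 0.5 U enzyme per sample. Compounds tested at a single concentration 10-fold above their PDE5A1 IC50. Mean ± SD of at least two experiments in triplicate.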

Homo sapiens [4] = organism: Homo sapiens; assay: Selectivity ratio of IC50 for human PDE6C to IC50 for human PDE5A1
Method in brief: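 PDE6C IC50 divided by PDE5A1 IC50. PDE6C assayed as for PDE5A1 (modified Kincaid–Manganiello method, 0.5 U enzyme/sample). PDE5A1 was full-length human recombinant enzyme expressed in COS-7 cells. IC50s from sigmoidal curve fits. Mean ± SD of at least two experiments in triplicate.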

Homo sapiens [5] = organism: Homo sapiens; assay: Selectivity ratio of IC50 for human cAMP-PDE to IC50 for human PDE5A1
Method in brief: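 cAMP-PDE IC50 divided by PDE5A1 IC50. cAMP-PDE from human platelet lysate (64 µg protein/mL) with 0.5 µM cAMP/[3H]-cAMP, 5 min at 30 °C, at 1–250 µM. PDE5A1 was recombinant human full-length enzyme expressed in COS-7 cells. IC50s from sigmoidal fits.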

[6] = Cytotoxicity against human fibroblasts at 100 uM after 24 hrs by MTT assay; assay type: cell-based; settings: fibroblast
Method in brief: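 Human skin fibroblasts exposed 24 h to 0.25–100 µM in DMEM-F12 with 10% heat-inactivated FBS, 1% penicillin, 1% L-glutamine. Medium then replaced with MTT 0.5 mg/mL in PBS, 3 h at 37 °C. Formazan extracted with 2-propanol/DMSO (9:1), 15 min at 37 °C, absorbance read at 560 nm.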

[7] = Inhibition of human platelet cAMP-specific phosphodiesterase
Method in brief: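 Platelets from healthy volunteers' blood, pelleted by centrifugation at 4 °C, resuspended in 10 mM Tris/HCl pH 7.4 and lysed by three freeze–thaw cycles. Lysate (64 µg protein/mL) incubated 5 min at 30 °C with 0.5 µM cAMP plus [3H]-cAMP in 30 mM Tris-HCl pH 7.4, 4 mM MgCl2. Product converted with nucleotidase and separated on DEAE-Sephadex. [3H]-adenosine counted by scintillation. Tested at 1–250 µM, IC50 from sigmoidal fit. Mean ± SD of three experiments in triplicate.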

[8] = target: T1, cGMP-specific 3',5'-cyclic phosphodiesterase; assay: Inhibition of human recombinant PDE5A1 expressed in COS7 cells at 10 uM; assay type: cell-based; settings: COS-7
Method in brief: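 Full-length human PDE5A1 cDNA expressed in COS-7 cells as the enzyme source. Activity measured by the Kincaid and Manganiello method with minor modifications. Individual compounds screened at a single 10 µM concentration; plant extracts at 50 µg/mL. Results are mean ± SD of at least two experiments in triplicate.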

CC(C)=CCc1c(O)cc(O)c2c(=O)c(O)c(-c3ccc(O)c(O)c3)oc12
IC50 [1]: 0.7 µM

COc1ccc(-c2oc3c(CC=C(C)C)c(OCCO)cc(O)c3c(=O)c2OCCO)cc1
IC50 [2]: 30.9 µM
IC50 [1]: 0.074 µM
Activity [3]: inactive
Ratio IC50 (Homo sapiens [4]): 418
Ratio IC50 (Homo sapiens [5]): 1300
Activity [6]: Non-toxic
IC50 [7]: 96.3 µM

COc1ccc(-c2oc3c(CC=C(C)C)c(O)cc(O)c3c(=O)c2O[C@@H]2O[C@@H](C)[C@H](O)[C@@H](O)[C@H]2O)cc1 [ICARISIDE II]
IC50 [1]: 0.16 µM

COc1ccc(-c2oc3c4c(cc(O)c3c(=O)c2O)OC(C)(C)CC4)cc1
IC50 [1]: 45.5 µM
Activity [3]: inactive

O=C1C[C@@H](c2ccc(O)cc2)Oc2cc(O)cc(O)c21
inhibition [8]: 6%

CC(C)=CCc1c(O)cc(O)c2c(=O)cc(-c3ccc(O)cc3)oc12
IC50 [1]: 1.29 µM

O=c1c(O)c(-c2ccc(O)c(O)c2)oc2cc(O)cc(O)c12
inhibition [8]: 23%

COc1ccc(-c2oc3c(CC=C(C)C)c(O)cc(O)c3c(=O)c2O[C@@H]2O[C@H](C)[C@@H](O)[C@H](O)[C@@H]2O)cc1
Activity [3]: inactive

COc1ccc(-c2oc3c(CC=C(C)C)c(O)cc(O)c3c(=O)c2O)cc1 [ICARITIN]
IC50 [1]: 2.2 µM
Activity [3]: inactive

COc1ccc(-c2oc3c(CC=C(C)C)c(O[C@@H]4O[C@H](CO)[C@@H](O)[C@H](O)[C@H]4O)cc(O)c3c(=O)c2O[C@@H]2O[C@@H](C)[C@H](O)[C@@H](O)[C@H]2O)cc1 [ICARIIN]
IC50 [1]: 5.9 µM
inhibition [3]: 45%

O=c1cc(-c2ccc(O)cc2)oc2cc(O)cc(O)c12
inhibition [8]: 12%

COc1ccc(-c2oc3c(CC=C(C)C)c(OCCO)cc(O)c3c(=O)c2O[C@@H]2O[C@H](C)[C@@H](O)[C@H](O)[C@@H]2O)cc1
IC50 [1]: 0.36 µM
inhibition [3]: 86%

CC(C)=CCc1c(O)cc(O)c2c1OC(c1ccc(O)cc1)CC2=O (centres undefined) [SOPHORAFLAVANONE B]
IC50 [1]: 16.2 µM

CCCc1nn(C)c2c(=O)[nH]c(-c3cc(S(=O)(=O)N4CCN(C)CC4)ccc3OCC)nc12
IC50 [7]: 27.5 µM
